Screening results deposited in PubChem by several laboratories.
SR-BI DiI-HDL act: activators of SR-BI mediated DiI-HDL uptake, primary screen, ldlA[mSR-BI] CHO cells, DiI fluorescence. 3 h; 100 = double the neutral-control signal. activation, % at 12.5 µM. hit rate 0.096% among 320,000;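 active = mean replicate activation of at least 60% and every replicate at or above 60%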
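Test system: SR-BI-overexpressing, LDLR-lacking CHO cells; Also added: labelled HDL, 10 µg/mL; Measured by: bottom-read cell fluorescence after medium removal, ex 550/em 595 nm; Timing: 3 h uptake period with compound, 37 °C; Buffer or medium: F12, 0.5% BSA, 25 mM HEPES; Doses: single compound concentration, delivered by pin transfer.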
SR-BI HDL uptake: inhibitors of SR-BI mediated HDL lipid uptake, primary screen, ldlA[mSR-BI] cells, fluorescence, single point | AID 488896, 2010 | ldlA[mSR-BI] CHO cells, DiI-HDL uptake fluorescence, 3 h | hit rate 0.96% among 320,000 | inhibition, % at 12.5 µM;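 active = mean replicate inhibition of at least 70% and a set share of replicates each scoring 70 or more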
TLR9-MyD88 inh: inhibitors of TLR9-MyD88 association in cells, primary screen, cell-based, CHO, BLA complementation, fluorescence. Toll-like receptor 9 (Homo sapiens) + Myeloid differentiation primary response protein …. inhibition, % at 4.98 µM. hit rate 0.21% among 340,000. CCF4 FRET ratio;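 active = inhibition above the mean over all tested compounds plus 3 SD, cut at about 21% in these data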
Target sequence (Q99836 whole entry, looked up): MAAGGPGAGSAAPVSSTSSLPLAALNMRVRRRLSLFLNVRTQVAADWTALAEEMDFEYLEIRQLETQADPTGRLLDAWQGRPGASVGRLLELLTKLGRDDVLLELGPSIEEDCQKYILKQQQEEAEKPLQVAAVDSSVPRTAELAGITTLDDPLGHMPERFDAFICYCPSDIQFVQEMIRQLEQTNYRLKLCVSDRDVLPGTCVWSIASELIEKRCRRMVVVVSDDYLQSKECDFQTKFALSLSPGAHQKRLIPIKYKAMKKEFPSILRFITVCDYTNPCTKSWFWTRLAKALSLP
Target sequence (Q9NR96 whole entry, looked up): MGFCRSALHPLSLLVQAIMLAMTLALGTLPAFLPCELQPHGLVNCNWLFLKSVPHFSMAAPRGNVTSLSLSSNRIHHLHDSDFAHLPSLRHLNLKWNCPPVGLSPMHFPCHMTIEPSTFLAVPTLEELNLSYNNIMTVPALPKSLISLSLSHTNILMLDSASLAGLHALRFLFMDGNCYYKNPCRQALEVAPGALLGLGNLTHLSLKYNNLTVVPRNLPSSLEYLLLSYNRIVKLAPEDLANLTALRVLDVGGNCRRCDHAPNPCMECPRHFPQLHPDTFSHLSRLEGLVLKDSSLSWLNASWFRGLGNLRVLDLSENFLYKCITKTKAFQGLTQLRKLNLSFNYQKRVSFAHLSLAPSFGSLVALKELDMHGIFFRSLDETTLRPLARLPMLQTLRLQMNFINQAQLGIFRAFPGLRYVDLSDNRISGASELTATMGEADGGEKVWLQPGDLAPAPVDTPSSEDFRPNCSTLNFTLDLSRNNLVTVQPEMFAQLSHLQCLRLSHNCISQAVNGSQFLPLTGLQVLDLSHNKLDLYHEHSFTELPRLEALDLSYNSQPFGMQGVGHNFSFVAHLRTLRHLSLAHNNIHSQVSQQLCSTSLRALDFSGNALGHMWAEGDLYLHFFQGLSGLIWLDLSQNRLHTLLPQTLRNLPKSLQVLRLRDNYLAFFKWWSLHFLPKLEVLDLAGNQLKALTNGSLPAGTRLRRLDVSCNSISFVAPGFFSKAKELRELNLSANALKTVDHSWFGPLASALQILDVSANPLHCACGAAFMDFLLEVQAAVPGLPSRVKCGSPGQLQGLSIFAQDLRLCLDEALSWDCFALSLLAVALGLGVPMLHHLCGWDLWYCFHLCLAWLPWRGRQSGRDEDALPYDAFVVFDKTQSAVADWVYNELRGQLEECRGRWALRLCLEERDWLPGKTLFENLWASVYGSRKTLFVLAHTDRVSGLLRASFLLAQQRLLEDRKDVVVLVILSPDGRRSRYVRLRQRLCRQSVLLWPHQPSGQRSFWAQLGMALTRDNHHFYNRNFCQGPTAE
NOD2 RIPK2 PPI: NOD2-RIPK2 binding disruptors in cells, primary screen, fluorescence, CHO cells, BLA complementation. AID 624267, 2012. CCF4 ratio. hit rate 0.38% among 360,000. inhibition, % at 4.98 µM. Receptor-interacting serine/threonine-protein kinase 2 (Homo sapiens), O43353; in the data active = inhibition above about 21%
Lipid droplet: inhibitors of hepatocyte lipid droplet formation, primary screen, imaging, high-throughput imaging, BODIPY stain; inhibition, % at 6.5 µM; hit rate 0.4% among 240,000; AML12 mouse hepatocytes, oleate lipid droplets;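 active = lipid droplet intensity inhibited by at least 50%, with more than 500 cells counted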
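Assay system: AML12 hepatocytes (mouse); Probe or stimulus: oleic acid at 100 µM to induce lipid droplet formation; Dosing: compound at 6.5 µM only; Schedule: compound with oleate, overnight; Detection: fluorescence imaging, 20x objective, two fields per well; Measure: % inhibition of lipid droplet signal.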
TLR4-MyD88 BLA: inhibitors of TLR4-MyD88 association in cells, primary screen, cell-based, HeLa CL3-4, BLA complementation, FRET ratio; AID 861, 2007; hit rate 0.18% among 200,000; inhibition, % at 8.4 µM; Toll-like receptor 4 (Homo sapiens) + Myeloid differentiation primary response protein …; HeLa CL3-4 TLR4/MyD88 BLA complementation; in the data active = inhibition above about 25%
Hep lipid conf: hepatocyte lipid droplet accumulation inhibitors, confirmation, imaging, AML12 mouse hepatocytes, single concentration, high-content | shares compounds with Lipid droplet | BODIPY lipid droplet imaging; droplets induced with 100 µM oleic acid | inhibition, % at 5.2 µM | hit rate 65% among 870 | AID 463183, 2010;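 active = inhibition of lipid droplet metric at least 50%, with more than 300 cells in each of four replicates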
AML12 cytotox: AML12 hepatocyte cytotoxicity, counter-screen for hepatic lipid droplet formation project, imaging, DAPI nuclear morphology imaging | shares compounds with Lipid droplet | AML12 mouse hepatocytes; hits give high values; cells fed 100 µM oleate overnight | z-score at 5 µM | hit rate 3% among 870; in the data active = z-score above about 6.3;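 also: compound exposure lasted overnight at 37 °C before fixation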
AML12 tox conf: AML12 hepatocyte cytotoxicity, confirmation, cytotoxicity control for hepatic lipid droplet formation project, cell-based, single concentration; shares compounds with Lipid droplet; AML12 mouse hepatocyte viability, ATP luminescence; cells loaded with 100 µM oleic acid; cytotoxicity, % at 50 µM; 530 tested, under 10 active;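 active = cytotoxicity above 50% in each of four replicates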;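 also: compound exposure lasted overnight at 37 °C before the ATP read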
Of the large screens only hits and unclear results are named; the others gave an inactive call (follow-up assays come after a bar, where shown). Hits are enriched below; roughly 1.6% of the tested compounds scored in any of these assays.

COc1ccc2c(c1)c(CC(=O)Nc1ccccc1OC)c(C)n2C(=O)c1ccc(Cl)cc1	Lipid droplet 67 | Hep lipid conf inactive | AML12 cytotox inactive
COc1ccc(NC(=O)c2cc(OC)c(OC)c(OC)c2Br)cc1OC	none
COc1ccc(OC)c(-c2csc(NC(=O)c3ccc(F)cc3)n2)c1	none (no result: TLR4-MyD88 BLA)
O=c1[nH]c2ccccc2c2nc3ccccn3c12	none (no result: Lipid droplet)
CCc1ccc(N(CC(=O)O)S(=O)(=O)c2c(C)noc2C)cc1	none (no result: SR-BI DiI-HDL act, SR-BI HDL uptake)
C[C@@H]1CN([C@@H](C)CO)C(=O)CCCn2cc(nn2)CO[C@H]1CN(C)S(=O)(=O)c1ccc(C#N)cc1	none (no result: SR-BI DiI-HDL act, SR-BI HDL uptake, Lipid droplet, TLR4-MyD88 BLA)
COc1ccc(C(=O)N/N=C/c2ccc(OC)c(COc3ccccc3)c2)cc1	none (no result: TLR4-MyD88 BLA)
Cc1ccc2nc(/C(C#N)=C\c3cc(O)ccc3[N+](=O)[O-])[nH]c2c1	none
O=C(CNCCC1=CCCCC1)Nc1ccccc1N1CCCCC1	Lipid droplet 103 | Hep lipid conf inactive | AML12 cytotox inactive
O=C(Nc1ccc([N+](=O)[O-])cn1)c1cc(-c2cccc(Br)c2)nc2ccccc12	Lipid droplet 64 | Hep lipid conf 64 | AML12 cytotox inactive | AML12 tox conf inactive
COc1cccc(C2CC(c3cccc(Br)c3)n3nc(N)nc3N2)c1 (stereo unspecified)	none
COc1ccc(C(=O)OC(C)C(=O)Nc2cc(C(F)(F)F)ccc2Cl)c(OC)c1OC (stereo unspecified)	Lipid droplet 80 | Hep lipid conf 107 | AML12 cytotox inactive | AML12 tox conf inactive
CCSC(=O)N(CC)CC(=O)Nc1c(CC)cccc1CC	Lipid droplet 56 | Hep lipid conf 87 | AML12 cytotox inactive | AML12 tox conf inactive
N#CC(Sc1ccccn1)c1ccc(Cl)cc1 (stereo unspecified)	none
O=c1[nH]c(=O)n(Cc2ccccc2)c2nc(-c3ccc(Oc4ccc(F)cc4)c([N+](=O)[O-])c3)n(CCO)c12	Lipid droplet 64 | Hep lipid conf 71 | AML12 cytotox inactive | AML12 tox conf inactive
COc1ccc(C(=O)N/C(=C\c2cn(C)c3ccccc23)C(=O)N2CCN(C)CC2)cc1OC	none (no result: TLR4-MyD88 BLA)
COc1cccc(N=Nc2c(C)[nH]n(-c3ccccc3)c2=O)c1	Lipid droplet 51 (no result: TLR4-MyD88 BLA) | Hep lipid conf 103 | AML12 cytotox inactive | AML12 tox conf inactive
COc1ccc(-c2csc(NNC3=NCCCCC3)n2)cc1	Lipid droplet 115 (no result: SR-BI DiI-HDL act, SR-BI HDL uptake, TLR9-MyD88 inh, NOD2 RIPK2 PPI) | Hep lipid conf 112 | AML12 cytotox inactive | AML12 tox conf inactive
COCCCNC(=O)C[C@H]1C[C@H](C(=O)N(C(C)C)C(C)C)[C@@]2(C)c3[nH]c4cc(CCC(=O)N(C)C)ccc4c3CCN2C1=O	none (no result: Lipid droplet, TLR4-MyD88 BLA)
COc1ccccc1OCC(=O)NC1CCSc2ccccc21 (stereo unspecified)	none (no result: Lipid droplet, TLR4-MyD88 BLA)
CNC(=O)COC(=O)CCC(=O)c1cccs1	none
NNC(=O)Cn1c(SCc2ccccc2)nc2ccccc21	none
CC(=O)C1=C(C)NC(SCSc2ccccc2)=C(C#N)C1c1cccnc1 (stereo unspecified)	Lipid droplet 59 (no result: SR-BI DiI-HDL act, SR-BI HDL uptake, TLR9-MyD88 inh, NOD2 RIPK2 PPI) | Hep lipid conf 79 | AML12 cytotox inactive | AML12 tox conf inactive
O=C(Cc1ccc(S(=O)(=O)N2CCOCC2)s1)N1CCN(c2cccc(C(F)(F)F)c2)CC1	none (no result: TLR4-MyD88 BLA)
Cc1cc(NC(=O)c2cc3ccccc3o2)cc(C)c1OCC(=O)N1CCOCC1	Lipid droplet 91 | Hep lipid conf 107 | AML12 cytotox inactive | AML12 tox conf inactive
Cc1cc(OCC(=O)NC2CC2)c2c(C)cc(=O)oc2c1	Lipid droplet 61 (no result: TLR4-MyD88 BLA) | Hep lipid conf inactive | AML12 cytotox inactive
O=C(CCS(=O)(=O)Cc1ccccc1)Nc1ncc([N+](=O)[O-])s1	none (no result: TLR4-MyD88 BLA)
CCOc1ccc(NC(=O)CN(C)C(=O)c2ccc(C)c(S(=O)(=O)N3CCCCC3)c2)cc1OCC	Lipid droplet 63 (no result: TLR4-MyD88 BLA) | Hep lipid conf 63 | AML12 cytotox inactive | AML12 tox conf inactive
CCOc1ccc2ccccc2c1/C=N/NC(=O)CNC(=O)C(c1ccccc1)c1ccccc1	Lipid droplet 82 | Hep lipid conf 92 | AML12 cytotox inactive | AML12 tox conf inactive
Nc1ncnc(N2CCc3ccccc32)c1[N+](=O)[O-]	none
CCCCc1c(O)nc(SCC(=O)O)[nH]c1=O	none
O=C(N/N=C/c1cc(Br)c(O)c(Br)c1O)c1cccnc1	none (no result: TLR4-MyD88 BLA)
Cc1nc2ccccc2nc(=O)c1NNc1ccccc1	Lipid droplet 59 | Hep lipid conf 59 | AML12 cytotox inactive
Cc1cc(/C=N/NC(=O)c2ccccc2F)c(C)n1-c1ccccc1	none
O=C(Nc1ccc([N+](=O)[O-])cn1)c1cc(-c2cccc(Cl)c2)nc2ccccc12	SR-BI HDL uptake 77, Lipid droplet 68 | Hep lipid conf inactive | AML12 cytotox inactive
COC(=O)[C@H](Cc1c[nH]c2ccccc12)NC(=O)CCCc1c[nH]c2ccccc12	Lipid droplet 60 (no result: TLR4-MyD88 BLA) | Hep lipid conf inactive | AML12 cytotox inactive | AML12 tox conf inactive
Nc1ccc(CSc2ccccc2)cc1	none (no result: Lipid droplet, TLR4-MyD88 BLA)
CC1(C)OC(c2ccccc2)=C/C(=C/C=C2C(=O)c3ccccc3C2=O)O1	Lipid droplet 73 | Hep lipid conf inactive | AML12 cytotox inactive
CCOC(=O)C1CCN(S(=O)(=O)c2ccc3c(c2)NC(=O)C(C)C(=O)N3)CC1 (stereo unspecified)	Lipid droplet 63 (no result: TLR4-MyD88 BLA) | Hep lipid conf 87 | AML12 cytotox inactive | AML12 tox conf inactive
COc1cccc(/C(C)=N/NC(=O)Cc2c(C)[nH][nH]c2=O)c1	Lipid droplet 63 | Hep lipid conf inactive | AML12 cytotox inactive
CCn1cc(CCCC(=O)NCc2cccc(OC)c2)c2ccccc21	Lipid droplet 80 (no result: TLR4-MyD88 BLA) | Hep lipid conf 88 | AML12 cytotox inactive | AML12 tox conf inactive
